The text below walks through data of ChEMBL document CHEMBL2062420, “Triazole Appending Agent (TAAG): A New Synthon for Preparing Iodine-Based Molecular Imaging and Radiotherapy Agents” (ACS Med Chem Lett, 2012).

A value given as a limit tells only on which side of the number the result lay.

Data set [1] in a line: Lipophilicity, log D of the compound at pH 7.4. The data set is classed as physicochemical. Particulars: buffer; call rule not given here.
In data set [2] the test system is Thyroid gland. The experiment in a line: Drug uptake in NCr nude mouse thyroid xenografted with human LNCAP cells at 37 MBq, iv measured 24 hrs post injection by gamma counting. The data set is classed as ADME, organism-based. The following applies: in vivo. The essentials: (§1)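 Male NCr nude mice bearing LNCap tumours (PSMA-expressing) received 37 MBq of the radioiodinated PSMA-TAAG conjugate via the tail vein. Distribution was followed by scintigraphic imaging at 2 h and 24 h post-injection, with a fused scintigraphic-CT image taken at 23 h.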

Data set [3] in a line: Drug uptake in NCr nude mouse tumor xenografted with human LNCAP cells at 0.63 MBq, iv measured 1 hrs post injection by gamma counting. The data set is classed as ADME, organism-based, Neoplasm. Particulars: in vivo. In general terms: In xenograft studies the graft and the host belong to different species.
The nature of data set [4]: Drug uptake in NCr nude mouse tumor xenografted with human LNCAP cells measured 1 hr post injection in presence of PSMA inhibition PMPA. Type of data set: ADME, Neoplasm. Particulars: tumor (human LNCaP xenograft), with PMPA (PSMA inhibitor), amount not stated, read-out: Drug uptake.
Data set [5] is described as follows: Drug uptake in NCr nude mouse tumor xenografted with human LNCAP cells at 0.63 MBq, iv measured 23 hrs post injection by gamma counting. Particulars: in vivo. Type of data set: ADME, organism-based, Neoplasm.
Data set [6] deals with Thyroid gland. The experiment in a line: Drug uptake in NCr nude mouse thyroid xenografted with human LNCAP cells at 0.63 MBq, iv measured 23 hrs post injection by gamma counting. The following applies: in vivo. The data set is classed as ADME, organism-based.
The test system of data set [7] is Kidney. Nature of the data set: Drug uptake in NCr nude mouse kidney xenografted with human LNCAP cells at 37 MBq, iv measured 2 hrs post injection by gamma counting. The data set is classed as ADME, organism-based. The following applies: in vivo. The essentials:
as §1

Data set [8] relates to Urinary bladder. Nature of the data set: Drug uptake in NCr nude mouse bladder xenografted with human LNCAP cells at 37 MBq, iv measured 2 hrs post injection by gamma counting. The data set is classed as ADME, organism-based. The following applies: in vivo. Put shortly:
as §1

Data set [9] can be described thus: Drug uptake in NCr nude mouse tumor xenografted with human LNCAP cells at 37 MBq, iv measured 2 hrs post injection by gamma counting. The data set is classed as ADME, organism-based, Neoplasm. Particulars: in vivo. Put shortly:
as §1

A short description of data set [10]: Drug uptake in NCr nude mouse tumor xenografted with human LNCAP cells at 37 MBq, iv measured 24 hrs post injection by gamma counting. Particulars: in vivo. Type of data set: ADME, organism-based, Neoplasm. The essentials:
as §1

Data set [11] deals with Blood. Nature of the data set: Biodistribution in Balb/c mouse blood at 1.37 MBq, iv up to 30 mins by gamma counter. The data set is classed as ADME, organism-based. Particulars: in vivo, 0.5 h.
The test system of data set [12] is Heart. Nature of the data set: Biodistribution in Balb/c mouse heart at 1.37 MBq, iv up to 30 mins by gamma counter. The data set is classed as ADME, organism-based. Particulars: in vivo, 0.5 h.
Data set [13] has as its system Lung. Nature of the data set: Biodistribution in Balb/c mouse lungs at 1.37 MBq, iv up to 30 mins by gamma counter. The following applies: in vivo, 0.5 h. Type of data set: ADME, organism-based.
Data set [14] deals with Liver. The experiment in a line: Biodistribution in Balb/c mouse liver at 1.37 MBq, iv up to 30 mins by gamma counter. The data set is classed as ADME, organism-based. Particulars: in vivo, 0.5 h.
The subject of data set [15] is Spleen. The experiment in a line: Biodistribution in Balb/c mouse spleen at 1.37 MBq, iv up to 30 mins by gamma counter. Type of data set: ADME, organism-based. Particulars: in vivo, 0.5 h.
The subject of data set [16] is Kidney. Nature of the data set: Biodistribution in Balb/c mouse kidneys at 1.37 MBq, iv up to 30 mins by gamma counter. Type of data set: ADME, organism-based. The following applies: in vivo, 0.5 h.
Data set [17] concerns Mus musculus. Nature of the data set: Biodistribution in Balb/c mouse adrenals at 1.37 MBq, iv up to 30 mins by gamma counter. The data set is classed as ADME, organism-based, Adrenal tissue. Particulars: in vivo, 0.5 h.
For data set [18], the system named is Stomach. Nature of the data set: Biodistribution in Balb/c mouse stomach at 1.37 MBq, iv up to 30 mins by gamma counter. The data set is classed as ADME, organism-based. The following applies: in vivo, 0.5 h.
The subject of data set [19] is Mus musculus. The experiment in a line: Biodistribution in Balb/c mouse small intestine at 1.37 MBq, iv up to 30 mins by gamma counter. Type of data set: ADME, organism-based. Particulars: in vivo, 0.5 h.
The subject of data set [20] is Mus musculus. Nature of the data set: Biodistribution in Balb/c mouse large intestine at 1.37 MBq, iv up to 30 mins by gamma counter. The data set is classed as ADME, organism-based. Particulars: in vivo, 0.5 h.
Data set [21] relates to Urinary bladder. Nature of the data set: Biodistribution in Balb/c mouse bladder at 1.37 MBq, iv up to 30 mins by gamma counter. The data set is classed as ADME, organism-based. The following applies: in vivo, 0.5 h.
Data set [22] concerns Thyroid gland. The experiment in a line: Biodistribution in Balb/c mouse thyroid at 1.37 MBq, iv up to 30 mins by gamma counter. Type of data set: ADME, organism-based. The following applies: in vivo, 0.5 h.
Data set [23] relates to Bone. The experiment in a line: Biodistribution in Balb/c mouse bone at 1.37 MBq, iv up to 30 mins by gamma counter. Type of data set: ADME, organism-based, Bone element. The following applies: in vivo, 0.5 h.
Data set [24] concerns Mus musculus. Nature of the data set: Biodistribution in Balb/c mouse skeletal muscle at 1.37 MBq, iv up to 30 mins by gamma counter. The data set is classed as ADME, organism-based, Muscle tissue. Particulars: in vivo, 0.5 h.
Data set [25] concerns Brain. Nature of the data set: Biodistribution in Balb/c mouse brain at 1.37 MBq, iv up to 30 mins by gamma counter. Type of data set: ADME, organism-based. Particulars: in vivo, 0.5 h.
The nature of data set [26]: Stability of the compound in PBS at pH 7.4 after 48 hrs. The following applies: buffer, pH 7.4, 48 h. Type of data set: physicochemical.
The nature of data set [27]: Stability in PBS at pH 7.4 assessed as deiodination of compound after 48 hrs. Particulars: buffer, pH 7.4, 48 h. Type of data set: physicochemical.

Usually logD stands for lipophilicity at a set pH, counting ionised and neutral species. The low end stands for lower lipophilicity, the high end for higher lipophilicity. For `O=C(O)c1ccc(I)cc1`, the logD in data set [1] was 0.07.
For `O=C(O)CC[C@H](NC(=O)N[C@@H](CCCCNC(=O)Cn1cc([123I])nn1)C(=O)O)C(=O)O`, the Drug uptake result is on record as “Active” in [2]; 20 % ID/g in [3]; 15 % ID/g in data set [5]; 10 % ID/g in data set [6]; “Active” in data set [7]; “Active” in data set [8]. The Drug uptake result in data set [9] and in [10] was “Active” in each case. Also, the tissue uptake at 1 h in data set [4] was less than 2 %ID/g. The compound also displayed a logD in data set [1] of -3.23.
Consider `O=C(O)Cn1cc([123I])nn1`, for which the Drug uptake result in data set [11], in data set [12], in [13], in [14], in [15] and in [16] was “Not Active” in each case. In addition, the Drug uptake entry in [17] was “Not Active”; in [18] it was “Not Active”; in data set [19], “Not Active”; in data set [20] it was “Not Active”; in data set [21], “Active”; in [22], “Not Active”. The Drug uptake result in [23], in [24] and in data set [25] was “Not Active” in each case. The Stability result in data set [26] and in data set [27] was “Stable” throughout. The compound also registered a logD in data set [1] of -2.58.
